According to ChEMBL document CHEMBL4699410, “Discovery, SAR study and ADME properties of methyl 4-amino-3-cyano-1-(2-benzyloxyphenyl)-1H-pyrazole-5-carboxylate as an HIV-1 replication inhibitor” (RSC Med Chem, 2020):
In brackets after ≈: the same amount, converted by molar mass. Activity calls are given as the source filed them. No cut-off for these calls is given here.

What was measured:
[1] = tested on: Human immunodeficiency virus 1; assay: (§1) Antiviral activity against HIV1 LAI infected in human HeLa-P4 cells harboring a stably integrated LTR-linked LacZ reporter gene assessed as inhibition of viral replication at 50 uM preincubated with cells for 2 hrs followed by viral infection and measured after 48 hrs of compound challenge by CPRG based beta-galactosidase assay relative to control; assay type: functional; settings: Human immunodeficiency virus 1, LAI, HeLaP4
In short: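 Single-concentration screen: HeLa P4 cells (stably integrated LTR–LacZ reporter) infected with HIV-1 Laï and incubated 48 h with compound at 50 µM; zidovudine as positive control.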

[2] = Cytotoxicity against human HeLa-P4 cells at 50 uM […] by MTS assay relative to control; assay type: cell-based; settings: hela p4, 50 µM
[3] = tested on: Human immunodeficiency virus 1; assay: as §1, with “replication” for “replication at 50 uM”, “assay” for “assay relative to control”; assay type: functional, organism-based
[4] = tested on: Human immunodeficiency virus 1; assay: Antiviral activity against HIV1 LAI infected in human MT2 cells assessed as suppression of viral replication up to 50 uM pre-incubated with cells for 2 hr before viral infection and measured after 3 days of cultivation by RT-PCR analysis; assay type: functional, organism-based; settings: dose microM <=50, time 3.0 day
[5] = Thermodynamic solubility of compound in PBS at pH 7.4 incubated for 24 hrs under shaking condition by HPLC analysis; assay type: physicochemical; settings: read-out: Therm_solubility
[6] = Octanol/water partition coefficient, logD of the compound at pH 7.4 by shake flask method; assay type: physicochemical
[7] = Plasma protein binding in mouse at 1 uM incubated for 4 hrs by rapid equilibrium dialysis method; assay type: ADME, cell-free; settings: read-out: PPB (converted)
[8] = Metabolic stability in CD1 mouse liver microsomes assessed as half life of compound at 1 uM and measured up to 60 mins in presence of NADPH by LC-MS analysis; assay type: ADME, Microsome
[9] = Stability in CD-1 mouse plasma assessed as parent compound remaining at 1 uM measured up to 60 mins by LC-MS/MS analysis; assay type: ADME, cell-free; settings: read-out: Stabilty
[10] = Cmax in iv dosed mouse plasma measured after 10 mins; assay type: ADME, organism-based; parameters: route intravenous, time 10 min
[11] = Cmax in po dosed mouse plasma measured after 10 mins; assay type: ADME, organism-based; parameters: route oral, time 10 min
[12] = target: Human immunodeficiency virus type 1 reverse transcriptase (Human immunodeficiency virus 1, UniProt Q72547); assay: Inhibition of wild-type recombinant HIV-1 subtype B reverse transcriptase p66/p51 heterodimer expressed in Escherichia coli using calf thymus DNA and [3H]-deoxythymidine 5'-triphophaste as substrate measured after 15 mins by liquid scintillation counting method
In short: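 Inhibition measured with subtype B wild-type HIV-1 RT in an in vitro susceptibility assay; nevirapine and AZT as positive controls.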

[13] = tested on: Human immunodeficiency virus 1; assay: Inhibition of recombinant HIV1 integrase mediated strand transfer activity at 0.1 to 333 uM in presence of U5A/U5B2 and [gamma-32P]ATP; settings: dose microM 0.1-333
In short: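 HIV-1 integrase strand-transfer reaction run with increasing inhibitor concentrations from 100 nM to 333 µM, with raltegravir as positive control, and the strand-transfer efficiency was measured.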

[14] = Human immunodeficiency virus 1, LAI, HeLaP4, read-out: EC50

## COC(=O)c1c(N)c(C#N)nn1-c1ccc(C(=O)OC(C)(C)C)cc1
[1]
  inhibition at 50 µM: 47%
[2]
  Activity: 14%

## COC(=O)c1c(N)c(C#N)nn1-c1ccccc1[N+](=O)[O-]
[1]
  inhibition at 50 µM: 42%
[2]
  Activity: 0%

## COC(=O)c1c(N)c(C#N)nn1-c1ccccc1OCc1ccccc1
[1]
  inhibition at 50 µM: 63%
[2]
  Activity: 9%
[3]; [14]
  EC50: 19.4 µM
[3]; hela p4
  EC50: Dose-dependent effect
[4]
  Activity: Active
[5]
  solubility thermodynamic at 24 h: 9.6 µM (≈ 3.34 µg/mL)
[6]
  logD: 3.69
[7]
  fraction unbound at 4 h, 1 µM: 0.05
[8]
  half-life at 1 µM: 3 min
[9]
  remaining at 1 h, 1 µM: 100%
[10]
  Cmax: 238 ng/mL
[11]
  Cmax: 18 ng/mL
[12]
  IC50: > 1000 µM
[13]
  inhibition: inactive

## COC(=O)c1c(N)c(C#N)nn1-c1ccc(Cl)cc1
[1]
  inhibition at 50 µM: 56%
[2]
  Activity: > 15%

## COC(=O)c1c(N)c(C#N)nn1-c1cccc(C(F)(F)F)c1
[1]
  inhibition at 50 µM: < 30%
[2]
  Activity: > 15%

## C[C@H](Cn1cnc2c(N)ncnc21)OCP(=O)(O)O [TENOFOVIR ANHYDROUS]
[3]; [14]
  EC50: 13.3 µM

## C#Cc1cccc(-n2nc(C#N)c(N)c2C(=O)OC)c1
[1]
  inhibition at 50 µM: < 30%
[2]
  Activity: 14%

## C#Cc1ccccc1-n1nc(C#N)c(N)c1C(=O)OC
[1]
  inhibition at 50 µM: < 30%
[2]
  Activity: 7%

## COC(=O)c1c(N)c(C#N)nn1-c1ccc(OCc2ccccc2)cc1
[1]
  inhibition at 50 µM: < 30%
[2]
  Activity: 3.8%

## COC(=O)c1c(N)c(C#N)nn1-c1ccccc1I
[1]
  inhibition at 50 µM: < 30%
[2]
  Activity: > 15%

## COC(=O)c1c(N)c(C#N)nn1-c1ccc(C(F)(F)F)cc1
[1]
  inhibition at 50 µM: < 30%
[2]
  Activity: 14%

## COC(=O)c1c(N)c(C#N)nn1-c1cccc([N+](=O)[O-])c1
[1]
  inhibition at 50 µM: 47%
[2]
  Activity: 0%

## COC(=O)c1c(N)c(C#N)nn1-c1ccccc1Cl
[1]
  inhibition at 50 µM: 30%
[2]
  Activity: 2.4%

## COC(=O)c1c(N)c(C#N)nn1-c1cccc(OC)c1
[1]
  inhibition at 50 µM: < 30%
[2]
  Activity: 6%

## COC(=O)c1c(N)c(C#N)nn1-c1cccc(OCc2ccccc2)c1
[1]
  inhibition at 50 µM: 65%
[2]
  Activity: 11%
[3]; [14]
  EC50: 15.2 µM
[3]; hela p4
  EC50: Dose-dependent effect
[4]
  Activity: Active
[5]
  solubility thermodynamic at 24 h: 1.03 µM (≈ 0.359 µg/mL)
[6]
  logD: 3.84
[8]
  half-life at 1 µM: 4.6 min
[9]
  remaining at 1 h, 1 µM: 100%
[10]
  Cmax: 241 ng/mL

## COC(=O)c1c(N)c(C#N)nn1-c1ccc([N+](=O)[O-])cc1
[1]
  inhibition at 50 µM: 43%
[2]
  Activity: 0%

## COC(=O)c1c(N)c(C#N)nn1-c1ccc(OC)cc1
[1]
  inhibition at 50 µM: < 30%
[2]
  Activity: 14.6%

## COC(=O)c1c(N)c(C#N)nn1-c1cccc(Br)c1
[1]
  inhibition at 50 µM: 42%
[2]
  Activity: 9%

## COC(=O)c1c(N)c(C#N)nn1-c1ccccc1Br
[1]
  inhibition at 50 µM: 32%
[2]
  Activity: 4.8%

## COC(=O)c1c(N)c(C#N)nn1-c1cccc(C(=O)OC(C)(C)C)c1
[1]
  inhibition at 50 µM: 36%
[2]
  Activity: 0%

## COC(=O)c1c(N)c(C#N)nn1-c1cccc(Cl)c1
[1]
  inhibition at 50 µM: < 30%
[2]
  Activity: 11%

## COC(=O)c1c(N)c(C#N)nn1-c1ccccc1OC
[1]
  inhibition at 50 µM: < 30%
[2]
  Activity: 9.2%

## COC(=O)c1c(N)c(C#N)nn1-c1ccc(Br)cc1
[1]
  inhibition at 50 µM: 67%
[2]
  Activity: > 15%

## COC(=O)c1c(N)c(C#N)nn1-c1ccccc1F
[1]
  inhibition at 50 µM: < 30%
[2]
  Activity: 3.6%

## COC(=O)c1c2nc(-c3cccc(Br)c3)cc(N)c2nn1-c1cccc(OC)c1
[1]
  inhibition at 50 µM: 54%
[2]
  Activity: 2%

## COC(=O)c1c(N)c(C#N)nn1-c1ccccc1
[1]
  inhibition at 50 µM: < 30%
[2]
  Activity: 7%

## COC(=O)c1c(N)c(C#N)nn1-c1ccc(F)cc1
[1]
  inhibition at 50 µM: < 30%
[2]
  Activity: 6%

## COC(=O)c1c(N)c(C#N)nn1-c1ccccc1C(=O)OC(C)(C)C
[1]
  inhibition at 50 µM: < 30%
[2]
  Activity: 2.8%

## COC(=O)c1c(N)c(C#N)nn1-c1cccc(F)c1
[1]
  inhibition at 50 µM: 48%
[2]
  Activity: 0%
